{"source": "ChEMBL document CHEMBL1143854", "about": "(Antimicrob Agents Chemother, 2007)", "assay_type_in_all_cases": "functional, organism-based", "key": {"Plasmodium falciparum [1]": {"test_system": "Plasmodium falciparum", "test": "Reduction of [3H]chloroquine uptake in chloroquine-sensitive Plasmodium falciparum 3D7 infected erythrocytes after 90 min", "how_it_was_run": "(§1)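 Trophozoite-stage parasitized erythrocytes (5% parasitemia, 1.5% hematocrit) added to microtubes holding unlabeled antimalarial plus radiolabeled drug ([3H]DHA 1.4 Ci/mmol or [3H]CQ 50.4 Ci/mmol); 37°C, 90 min. Cells spun through silicon oil, radioactivity by liquid scintillation. Uptake as percent of control parasitized erythrocytes after subtracting uninfected-erythrocyte uptake; at least two experiments, each in triplicate.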"}, "Plasmodium falciparum [2]": {"test_system": "Plasmodium falciparum", "test": "Reduction of [3H]chloroquine uptake in chloroquine-resistant Plasmodium falciparum RSA11 infected erythrocytes after 90 min", "how_it_was_run": "(§2)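 [3H]chloroquine (50.4 Ci/mmol) uptake into trophozoite-infected erythrocytes (5% parasitemia, 1.5% hematocrit), with unlabeled antimalarial added at the start, 90 min at 37°C. Cells spun through silicone oil, radioactivity counted by liquid scintillation. Uptake given as percent of untreated infected-cell control after subtracting uptake in uninfected erythrocytes. At least two experiments, each in triplicate.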"}, "Plasmodium falciparum [3]": {"test_system": "Plasmodium falciparum", "test": "Reduction of [3H]dihydroartemisinin uptake in chloroquine-sensitive Plasmodium falciparum FC27 infected erythrocytes after 90 min", "how_it_was_run": "as §1"}, "Plasmodium falciparum [4]": {"test_system": "Plasmodium falciparum", "test": "Reduction of [3H]dihydroartemisinin uptake in chloroquine-sensitive Plasmodium falciparum 3D7 infected erythrocytes after 90 min", "how_it_was_run": "as §1"}, "Plasmodium falciparum [5]": {"test_system": "Plasmodium falciparum", "test": "Reduction of [3H]chloroquine uptake in chloroquine-sensitive Plasmodium falciparum FC27 infected erythrocytes after 90 min", "how_it_was_run": "as §1"}, "Plasmodium falciparum [6]": {"test_system": "Plasmodium falciparum", "test": "Reduction of [3H]dihydroartemisinin uptake in chloroquine-resistant Plasmodium falciparum RSA11 infected erythrocytes after 90 min", "how_it_was_run": "as §2, with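 “[3H]dihydroartemisinin (1.4” for “[3H]chloroquine (50.4”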"}, "Plasmodium falciparum [7]": {"test_system": "Plasmodium falciparum", "test": "Reduction of [3H]dihydroartemisinin uptake in chloroquine-resistant Plasmodium falciparum K1 infected erythrocytes after 90 min", "how_it_was_run": "as §2, with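 “[3H]dihydroartemisinin (1.4” for “[3H]chloroquine (50.4”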"}, "Plasmodium falciparum [8]": {"test_system": "Plasmodium falciparum", "test": "Antimalarial activity against chloroquine-resistant Plasmodium falciparum 34-1/E"}, "Plasmodium falciparum [9]": {"test_system": "Plasmodium falciparum", "test": "Antimalarial activity against chloroquine-resistant Plasmodium falciparum K1"}, "Plasmodium falciparum [10]": {"test_system": "Plasmodium falciparum", "test": "Antimalarial activity against chloroquine-resistant Plasmodium falciparum RSA11"}, "Plasmodium falciparum [11]": {"test_system": "Plasmodium falciparum", "test": "Antimalarial activity against chloroquine-resistant Plasmodium falciparum 7G8-mdr7G8"}, "Plasmodium falciparum [12]": {"test_system": "Plasmodium falciparum", "test": "Antimalarial activity against chloroquine-sensitive Plasmodium falciparum T996"}, "Plasmodium falciparum [13]": {"test_system": "Plasmodium falciparum", "test": "Antimalarial activity against chloroquine-sensitive Plasmodium falciparum 3D7"}, "Plasmodium falciparum [14]": {"test_system": "Plasmodium falciparum", "test": "Antimalarial activity against chloroquine-sensitive Plasmodium falciparum FC27"}, "Plasmodium falciparum [15]": {"test_system": "Plasmodium falciparum", "test": "Antimalarial activity against chloroquine-sensitive Plasmodium falciparum 106/1"}}, "note": "Activity calls are given as the source filed them. The calls are words filed in the database; no cut-off is given here.", "data": [{"compound": "OC(c1cc(C(F)(F)F)nc2c(C(F)(F)F)cccc12)C1CCCCN1", "note": "(configuration not stated)", "values": [{"measurement": "Activity", "setting": "Plasmodium falciparum [1]", "value": "Active"}, {"measurement": "Activity", "setting": "Plasmodium falciparum [2]", "value": "Active"}, {"measurement": "Activity", "setting": "Plasmodium falciparum [2]; K1", "value": "Active"}, {"measurement": "Activity", "setting": "Plasmodium falciparum [3]", "value": "Active"}, {"measurement": "Activity", "setting": "Plasmodium falciparum [4]", "value": "Active"}, {"measurement": "Activity", "setting": "Plasmodium falciparum [5]", "value": "Active"}, {"measurement": "Activity", "setting": "Plasmodium falciparum [6]", "value": "Active"}, {"measurement": "Activity", "setting": "Plasmodium falciparum [7]", "value": "Active"}]}, {"compound": "CO[C@H]1O[C@@H]2O[C@@]3(C)CC[C@H]4[C@H](C)CC[C@@H]([C@H]1C)[C@@]24OO3", "values": [{"measurement": "Activity", "setting": "Plasmodium falciparum [1]", "value": "Active"}, {"measurement": "Activity", "setting": "Plasmodium falciparum [2]", "value": "Active"}, {"measurement": "Activity", "setting": "Plasmodium falciparum [2]; K1", "value": "Active"}, {"measurement": "Activity", "setting": "Plasmodium falciparum [3]", "value": "Active"}, {"measurement": "Activity", "setting": "Plasmodium falciparum [4]", "value": "Active"}, {"measurement": "Activity", "setting": "Plasmodium falciparum [5]", "value": "Active"}, {"measurement": "Activity", "setting": "Plasmodium falciparum [6]", "value": "Active"}, {"measurement": "Activity", "setting": "Plasmodium falciparum [7]", "value": "Active"}]}, {"compound": "CCN(CC)Cc1cc(Nc2ccnc3cc(Cl)ccc23)ccc1O", "values": [{"measurement": "IC50", "setting": "Plasmodium falciparum [8]", "value": 17.2, "unit": "nM"}, {"measurement": "IC50", "setting": "Plasmodium falciparum [9]", "value": 22.4, "unit": "nM"}, {"measurement": "Activity", "setting": "Plasmodium falciparum [3]", "value": "Active"}, {"measurement": "IC50", "setting": "Plasmodium falciparum [10]", "value": 26.7, "unit": "nM"}, {"measurement": "Activity", "setting": "Plasmodium falciparum [4]", "value": "Active"}, {"measurement": "IC50", "setting": "Plasmodium falciparum [11]", "value": 32.7, "unit": "nM"}, {"measurement": "IC50", "setting": "Plasmodium falciparum [12]", "value": 14.8, "unit": "nM"}, {"measurement": "IC50", "setting": "Plasmodium falciparum [13]", "value": 18.4, "unit": "nM"}, {"measurement": "IC50", "setting": "Plasmodium falciparum [14]", "value": 6.68, "unit": "nM"}, {"measurement": "Activity", "setting": "Plasmodium falciparum [6]", "value": "Active"}, {"measurement": "IC50", "setting": "Plasmodium falciparum [15]", "value": 17.5, "unit": "nM"}, {"measurement": "Activity", "setting": "Plasmodium falciparum [7]", "value": "Active"}]}, {"compound": "CCN(CC)CCCC(C)Nc1ccnc2cc(Cl)ccc12", "note": "(configuration not stated)", "values": [{"measurement": "Activity", "setting": "Plasmodium falciparum [1]", "value": "Active"}, {"measurement": "Activity", "setting": "Plasmodium falciparum [2]", "value": "Active"}, {"measurement": "Activity", "setting": "Plasmodium falciparum [2]; K1", "value": "Active"}, {"measurement": "Activity", "setting": "Plasmodium falciparum [3]", "value": "Active"}, {"measurement": "Activity", "setting": "Plasmodium falciparum [4]", "value": "Active"}, {"measurement": "Activity", "setting": "Plasmodium falciparum [5]", "value": "Active"}, {"measurement": "Activity", "setting": "Plasmodium falciparum [6]", "value": "Active"}, {"measurement": "Activity", "setting": "Plasmodium falciparum [7]", "value": "Active"}]}, {"compound": "Clc1ccc2c(N3CCN(CCCN4CCN(c5ccnc6cc(Cl)ccc56)CC4)CC3)ccnc2c1", "note": "[PIPERAQUINE]", "values": [{"measurement": "Activity", "setting": "Plasmodium falciparum [1]", "value": "Active"}, {"measurement": "IC50", "setting": "Plasmodium falciparum [8]", "value": 16.4, "unit": "nM"}, {"measurement": "Activity", "setting": "Plasmodium falciparum [2]", "value": "Active"}, {"measurement": "Activity", "setting": "Plasmodium falciparum [2]; K1", "value": "Active"}, {"measurement": "Activity", "setting": "Plasmodium falciparum [3]", "value": "Active"}, {"measurement": "Activity", "setting": "Plasmodium falciparum [4]", "value": "Active"}, {"measurement": "IC50", "setting": "Plasmodium falciparum [12]", "value": 19.9, "unit": "nM"}, {"measurement": "IC50", "setting": "Plasmodium falciparum [13]", "value": 36.9, "unit": "nM"}, {"measurement": "Activity", "setting": "Plasmodium falciparum [5]", "value": "Active"}, {"measurement": "IC50", "setting": "Plasmodium falciparum [14]", "value": 29.6, "unit": "nM"}, {"measurement": "Activity", "setting": "Plasmodium falciparum [6]", "value": "Active"}, {"measurement": "IC50", "setting": "Plasmodium falciparum [15]", "value": 22.2, "unit": "nM"}, {"measurement": "Activity", "setting": "Plasmodium falciparum [7]", "value": "Active"}]}, {"compound": "C[C@H]1[C@@H](O)O[C@@H]2O[C@@]3(C)CC[C@H]4[C@H](C)CC[C@@H]1[C@@]24OO3", "values": [{"measurement": "Activity", "setting": "Plasmodium falciparum [1]", "value": "Active"}, {"measurement": "Activity", "setting": "Plasmodium falciparum [2]", "value": "Active"}, {"measurement": "Activity", "setting": "Plasmodium falciparum [2]; K1", "value": "Active"}, {"measurement": "Activity", "setting": "Plasmodium falciparum [3]", "value": "Active"}, {"measurement": "Activity", "setting": "Plasmodium falciparum [4]", "value": "Active"}, {"measurement": "Activity", "setting": "Plasmodium falciparum [5]", "value": "Active"}, {"measurement": "Activity", "setting": "Plasmodium falciparum [6]", "value": "Active"}, {"measurement": "Activity", "setting": "Plasmodium falciparum [7]", "value": "Active"}]}]}
